# ChEMBL document CHEMBL1131011, “Pharmacophores incorporating numerous excluded volumes defined by X-ray crystallographic structure in three-dimensional database searching: application to the thyroid hormone receptor” (J Med Chem, 1998)
# Molecular target: T1, Thyroid hormone receptor alpha (Homo sapiens, UniProt P10827)
# T1 sequence (P10827 whole entry): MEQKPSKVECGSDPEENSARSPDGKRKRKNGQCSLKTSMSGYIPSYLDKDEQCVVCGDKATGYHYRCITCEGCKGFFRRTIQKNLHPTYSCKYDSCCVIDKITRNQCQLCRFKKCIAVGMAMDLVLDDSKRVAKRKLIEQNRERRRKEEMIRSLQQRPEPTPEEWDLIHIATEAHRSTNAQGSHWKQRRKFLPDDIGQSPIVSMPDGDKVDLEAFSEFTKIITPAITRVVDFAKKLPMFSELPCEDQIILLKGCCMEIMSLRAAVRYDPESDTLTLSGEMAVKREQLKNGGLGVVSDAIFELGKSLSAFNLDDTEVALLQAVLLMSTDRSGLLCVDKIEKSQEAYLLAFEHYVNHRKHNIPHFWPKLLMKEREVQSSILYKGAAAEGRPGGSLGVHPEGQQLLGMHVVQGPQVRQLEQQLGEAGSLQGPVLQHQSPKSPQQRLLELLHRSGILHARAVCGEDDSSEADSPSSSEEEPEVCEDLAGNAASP
# Assay: Inhibitory activity expressed as concentration required to inhibit the binding of [125I]T3 to human thyroid hormone-alpha; call rule not given here
# Outline: (§1)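 hTHR from nuclear extracts of baculovirus-infected sf-9 cells, 20 pM final, with [125I]T3 at 200 pM final. Compounds serially diluted in DMSO. Buffer: 400 mM KCl, K phosphate, 1 mM MgCl2, 0.5 mM EDTA, 8.7% glycerol, 6 mM monothioglycerol, 0.5% reticulocyte lysate; 18–20 h, 4 °C. Bound and free separated on Sephadex G-25, gamma-counted. IC50 from competition curve, second of two titrations.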
row,SMILES,IC50 [µM]
1,O=C(Nc1ccc(Cc2ccc(NC(=O)c3cccc([N+](=O)[O-])c3)cc2)cc1)c1cccc([N+](=O)[O-])c1,18.1
2,[NH-]C(c1cc(Cl)cc(Cl)c1)=[N+](N)S(=O)(=O)c1cc(Cl)c(Oc2ccc([N+](=O)[O-])cc2Cl)c(Cl)c1,0.93
3,N=C(CCl)N(N)S(=O)(=O)c1cc(Cl)c(Oc2ccc([N+](=O)[O-])cc2Cl)c(Cl)c1,1.8

# More lines, now with the values ahead:
row,IC50 [µM],SMILES
1,39,N=C(c1ccccn1)N(N)S(=O)(=O)c1cc(Cl)c(Oc2ccc([N+](=O)[O-])cc2Cl)c(Cl)c1
2,69,Cn1c(Cc2nn(C)c(=O)c3ccccc23)ccc1SCC(=O)c1ccc(Cl)cc1Cl

# Molecular target: T1, Thyroid hormone receptor alpha
# Assay: Inhibitory activity expressed as concentration required to inhibit the binding of [125I]T3 to human thyroid hormone-alpha; NA =Inactive
# Outline: as §1
row,SMILES,IC50
1,N=C(c1ccc(Cl)cc1)N(N)S(=O)(=O)c1cc(Cl)c(Oc2ccc([N+](=O)[O-])cc2)c(Cl)c1,Not Active
2,Cn1c(Cc2nn(C)c(=O)c3ccccc23)ccc1SCc1ccc(Cl)cc1Cl,Not Active

# Further lines, results first:
row,IC50,SMILES
1,Not Active,N=C(c1ccc(Cl)cc1)N(N)S(=O)(=O)c1cc(Cl)c(Oc2ccc([N+](=O)[O-])cc2Cl)c(Cl)c1
2,Not Active,N=C(c1cccnc1)N(N)S(=O)(=O)c1cc(Cl)c(Oc2ccc([N+](=O)[O-])cc2Cl)c(Cl)c1
